Assay results from different studies.
Lines come from different studies, so protocols differ.
Target: Calcium/calmodulin-dependent protein kinase type 1 (CAMK1, Homo sapiens, UniProt Q14012)

Nc1ncc2c(n1)-c1c([nH]c3ccc(C#CC4CC4)cc13)CCCC2 gave a remaining binding of 100% (binding, competition with immobilised ligand; 1 µM).
F[C@@H]1CCN(c2nccc(-c3cnn4ncccc34)n2)C1 gave a remaining binding of 100% (binding; 1 µM).
With O=C1NC(c2ccccn2)Sc2ccccc21 (stereo not drawn) the remaining binding was 91% (cell-free assay, competition with immobilised ligand; 1 µM).
For Cc1cnn2ncc(-c3ccnc(N(C)C)n3)c2c1, the remaining binding was 92% (binding; 1 µM).
For O=C(c1ccc(Nc2ncc(Cl)c(-c3ccc(Cl)s3)n2)cc1)N1CCC(N2CCCC2)CC1, the remaining binding was 54% (binding, competition with immobilised ligand; 1 µM).
C[C@H](c1ccc(F)cc1)N(Cc1cccc(C(=O)O)c1)C(=O)c1cnc2ccccc2c1 gave a remaining binding of 100% (cell-free assay, competition with immobilised ligand; 1 µM).
The remaining binding of CN(C)c1nccc(-c2cnn3ncccc23)n1 is reported as 100% (binding; 1 µM).
The remaining binding of c1cncc(-c2cccc(Nc3nccc(NC4CCCCC4)n3)c2)c1 is reported as 53% (binding, competition with immobilised ligand; 10 µM).
For CN(C)c1nccc(-c2cnc3ncccn23)n1, the remaining binding was 68% (binding; 1 µM).
The remaining binding of CCN1CCN(Cc2ccc(C(=O)Nc3ccc(C)c(Oc4ccc5c(c4)CC(=O)N5)c3)cc2C(F)(F)F)CC1 is reported as 100% (binding, competition with immobilised ligand; 1 µM).
With O=C(NCC1CCOCC1)c1n[nH]cc1NC(=O)c1c(F)cccc1F the remaining binding was 88% (binding, competition with immobilised ligand; 1 µM).
O=C(c1ccc(Nc2nccc(-c3cc4ccccc4s3)n2)cc1)N1CCC(N2CCCC2)CC1 has a remaining binding of 71% (binding, competition with immobilised ligand; 1 µM).
The remaining binding of C[C@@H]1CCN(c2nccc(-c3cnn4ncccc34)n2)C1 is reported as 87% (binding; 1 µM).
CO[C@H]1CC[C@H](CNc2ccc(S(=O)(=O)NC(=O)c3ccc(N4CCN(CC5=C(c6ccc(Cl)cc6)CC(C)(C)CC5)CC4)cc3Oc3cnc4[nH]ccc4c3)cc2[N+](=O)[O-])CC1 has a remaining binding of 88% (cell-free assay, competition with immobilised ligand; 1 µM).
For N[C@@H]1CCN(c2nccc(-c3cnn4ncccc34)n2)C1, the remaining binding was 100% (binding; 1 µM).
C[C@@H](c1cccc(C#N)c1)n1cc(Cl)cc(C(N)=O)c1=N has a remaining binding of 100% (cell-free assay, competition with immobilised ligand; 1 µM).
The remaining binding of O=C(NCCCN1CCOCC1)c1ccc(Nc2ncc(Cl)c(-c3ccc(Cl)s3)n2)cc1 is reported as 78% (binding, competition with immobilised ligand; 1 µM).
For Cn1cc(Cl)c2c(Oc3c(F)cc(Nc4cc(Cl)nc(N)n4)cc3F)ccnc21, the remaining binding was 100% (cell-free assay, competition with immobilised ligand; 0.1 µM).
For COc1cnc(Nc2cccc(S(N)(=O)=O)c2)nc1N1CCN(c2ccccc2)CC1, the remaining binding was 100% (binding, competition with immobilised ligand; 1 µM).
With CCCOc1ccc([C@H]2[C@H](C(=O)O)[C@@H](c3ccc4c(c3)OCO4)CN2CC(=O)Nc2c(CC)cccc2CC)cc1 the remaining binding was 93% (cell-free assay, competition with immobilised ligand; 1 µM).
For C[C@@H](c1ccc(-n2cnc3c(N)ncnc32)cc1)N1CCc2nn(C)c(Cc3ccccc3)c2C1=O, the remaining binding was 89% (binding, competition with immobilised ligand; 0.1 µM).
